Measured values gathered from unrelated publications.
Protocols differ between the studies behind these lines.
Cell line: MV4-11
Read-out: cell growth or viability

Compound | assay | conditions | quantity | value
c1cc(N2CCCC2)ccc1-c1cc2ncc(OCC3CCNCC3)nc2cc1-c1ccc(N2CCCC2)cc1 | XTT | 7 days | EC50 | 1900 nM
Cc1cc2c(C(=O)O)cccc2n1-c1nc2c(c(NCc3ccccc3)n1)CCCN2 | – | 72 h | IC50 | 800 nM
c1cc(-c2cc3ncc(OCC4CCNCC4)nc3cc2-c2cccc(N3CCCCC3)c2)cc(N2CCCCC2)c1 | XTT | 7 days | EC50 | 1400 nM
Cc1n[nH]c2ccc3nc(-c4ccc(C(=O)NCCN(C)C)nc4)c4c(c3c12)CCCCC4 | resazurin | 72 h | GI50 | 181 nM
Cc1sc2c(c1C)C(c1ccc(Cl)cc1)=N[C@@H](CC(=O)NCCCCNC(=O)COc1cccc3c1C(=O)N(C1CCC(=O)NC1=O)C3=O)c1nnc(C)n1-2 (stereo partly shown) | CCK-8 | 72 h | IC50 | 520 nM
CC(C)Cc1ccc([C@H](C)C(=O)O)cc1 | MTT | 72 h | IC50 | 277000 nM
Nc1ccccc1NC(=O)c1ccc(Cn2cnc3c(Nc4ccc(Cl)cc4)ncnc32)cc1 | MTT | 72 h | IC50 | 590 nM
Nc1cccc(-c2ccc3ncc(OCC4CCNCC4)nc3c2)c1 | XTT | 7 days | EC50 | ≥ 28000 nM
Cc1n[nH]c2ccc3nc(-c4ccc(C(=O)NCCN(C)C)cc4)c4c(c3c12)CCC(C)(C)C4 | resazurin | 72 h | GI50 | 223 nM
Cc1cc2c(C(N)=O)cccc2n1-c1nc2c(c(NCc3ccccc3)n1)CCCN2 | – | 72 h | IC50 | 300 nM
Nc1ccccc1NC(=O)c1ccc(Cn2cnc3c(Nc4ccc(Br)cc4F)ncnc32)cc1 | MTT | 72 h | IC50 | 280 nM
Cc1n[nH]c2ccc3nc(-c4ccc(C(=O)N(C)CCN(C)C)cc4)c4c(c3c12)CCC(C)(C)C4 | resazurin | 72 h | GI50 | 258 nM
O=C(NO)c1ccc(Cn2cnc3c(Nc4ccc(Br)cc4F)ncnc32)cc1 | MTT | 72 h | IC50 | 770 nM
c1ccc(Oc2ccc(Nc3ccc4ncc(OCC5CCNCC5)nc4c3)cc2)cc1 | XTT | 7 days | EC50 | 880 nM
COc1ccc(Nc2ncnc3c2ncn3Cc2ccc(C(=O)Nc3ccccc3N)cc2)cc1 | MTT | 72 h | IC50 | 720 nM
CN(C)CCNC(=O)c1ccc(-c2nc3ccc4[nH]ncc4c3c3c2COCC3)cc1 | resazurin | 72 h | GI50 | 291 nM
